Experimental data: ChEMBL document CHEMBL1144065, “Synthesis of furanonaphthoquinones with hydroxyamino side chains” (J Nat Prod, 1999)

Columns and labels:
Saccharomyces cerevisiae [1] = experiment: Growth inhibition of Yeast expressing rad52 mutant by yeast bioassay; assay type: functional
Outline: (§1)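 Agar diffusion assay: 100 µL wells cut in an agar layer overlaid with the repair-deficient yeast strain (∆rad52, or ∆rad52∆top1). IC12 in µg/mL is the concentration giving a 12 mm inhibition zone around the well.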

Saccharomyces cerevisiae [2] = experiment: Growth inhibition of Yeast expressing rad52.top1 mutant by yeast bioassay; assay type: functional; outline: as §1
[3] = Cytotoxicity against rat H4IIE cells by XTT assay; assay type: functional, cell-based
Outline: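 H4IIE rat hepatoma cells in culture; growth read out with the XTT protocol. IC50 in µM is the concentration giving 50% growth inhibition. Active compounds were run in two separate assays, and both values are reported.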

Vero = experiment: Cytotoxicity against african green monkey Vero cells; assay type: cell-based; settings: Chlorocebus sabaeus

Row | Compound | IC12 (Saccharomyces cerevisiae [1]) | IC12 (Saccharomyces cerevisiae [2]) | IC50 [3] | IC50 (Vero)
1 | CC(CO)(CO)NCc1cc2c(o1)C(=O)c1ccccc1C2=O | > 500 µg/mL | 240 µg/mL | 2 µM | –
2 | CC(C)(CO)NCc1cc2c(o1)C(=O)c1ccccc1C2=O | > 500 µg/mL | 210 µg/mL | 4 µM | –
3 | COc1ccc2cn(C(C)(CO)CO)c3c2c1C(=O)c1ccoc1-3 | > 500 µg/mL | > 500 µg/mL | > 20 µM | –
4 | COc1cc(OC)c2c(c1)C(=O)c1occc1C2=O | > 8000 µg/mL | 125 µg/mL | 5 µM | –
5 | O=C1c2ccccc2C(=O)c2oc(CNC(CO)(CO)CO)cc21 | > 500 µg/mL | > 250 µg/mL | > 20 µM | –
6 | O=C1c2ccccc2C(=O)c2oc(CNCC(O)CO)cc21 (configuration not stated) | > 500 µg/mL | 220 µg/mL | 2 µM | –
7 | CC(O)c1cc2c(o1)C(=O)c1ccccc1C2=O (configuration not stated) | 14 µg/mL | – | – | 15.3 µM
8 | O=Cc1cc2c(o1)C(=O)c1ccccc1C2=O | 160 µg/mL | 44 µg/mL | 2 µM | –
9 | CCC(CO)(CO)NCc1cc2c(o1)C(=O)c1ccccc1C2=O | > 500 µg/mL | > 500 µg/mL | 5 µM | –
10 | O=C1c2ccccc2C(=O)c2occc21 | 83 µg/mL | 17 µg/mL | 5 µM | –
11 | COc1cccc2c1C(=O)c1ccoc1C2=O | 152 µg/mL | 44 µg/mL | 7 µM | –
